Reference: PMC5730044 (International journal of medical microbiology : IJMM, 2014)
≈ marks a conversion by molar mass, not a printed value. Where a name gives a salt, the structure may show the parent alone.

What was measured:
[1] = tested on: pneumococcal NA of strain DSM20566; assay: Lectin-based hemagglutination; format: cell-based, S. pneumoniae; details: minimal NA inhibitory concentration
[2] = tested on: pneumococcal NA of strain D39; assay: Lectin-based hemagglutination; format: cell-based, S. pneumoniae; details: for Inhibitory concentration (HA assay): minimal NA inhibitory concentration, strain D39
[3] = tested on: pneumococcal NA of strain CJ9400; assay: Lectin-based hemagglutination; format: cell-based, S. pneumoniae; details: minimal NA inhibitory concentration
[4] = tested on: S. pneumoniae DSM20566; assay: Biofilm inhibition assay; format: cell-based; details: DSM20566, TSB, 24 h
[5] = tested on: S. pneumoniae D39; assay: Biofilm inhibition assay; format: cell-based; details: D39, TSB, 24 h
[6] = tested on: S. pneumoniae DSM14378; assay: Biofilm inhibition assay; format: cell-based; details: DSM14378, TSB, 24 h
[7] = tested on: S. pneumoniae CJ9400; assay: Biofilm inhibition assay; format: cell-based; details: CJ9400, TSB, 24 h
[8] = tested on: S. pneumoniae CF6937; assay: Biofilm inhibition assay; format: cell-based; details: CF6937, TSB, 24 h
[9] = tested on: S. pneumoniae BC7326; assay: Biofilm inhibition assay; format: cell-based; details: BC7326, TSB, 24 h
[10] = tested on: S. pneumoniae CF8919; assay: Biofilm inhibition assay; format: cell-based; details: CF8919, TSB, 24 h
[11] = tested on: S. pneumoniae PN8828; assay: Biofilm inhibition assay; format: cell-based; details: PN8828, TSB, 24 h
[12] = tested on: S. pneumoniae BC57; assay: Biofilm inhibition assay; format: cell-based; details: BC57, TSB, 24 h
[13] = tested on: S. pneumoniae DSM20566; assay: Minimal bactericidal concentration; format: cell-based; details: viability reduced by ≥99.9%
[14] = tested on: S. pneumoniae D39; assay: Minimal bactericidal concentration; format: cell-based; details: viability reduced by ≥99.9%
[15] = tested on: S. pneumoniae DSM14378; assay: Minimal bactericidal concentration; format: cell-based; details: viability reduced by ≥99.9%
[16] = tested on: S. pneumoniae CJ9400; assay: Minimal bactericidal concentration; format: cell-based; details: viability reduced by ≥99.9%
[17] = tested on: S. pneumoniae CF6937; assay: Minimal bactericidal concentration; format: cell-based; details: viability reduced by ≥99.9%
[18] = tested on: S. pneumoniae BC7326; assay: Minimal bactericidal concentration; format: cell-based; details: viability reduced by ≥99.9%
[19] = tested on: S. pneumoniae; assay: Bactericidal activity, studied pneumococci; format: cell-based; details: for concentration up to which no inhibitory or bactericidal activity was exhibited: maximum tested concentration
[20] = tested on: pneumococcal adherence to pulmonary epithelial A549 cells; details: DSM20566 and PN8828
[21] = biological target: recombinant NanA of DSM20566 (Streptococcus pneumoniae, UniProt P62575); format: biochemical, S. pneumoniae; details: read-out: substrate affinity (Km) of rNanA; substrate 4-MUNANA
Sequence of recombinant NanA of DSM20566 (P62575 116-1035 limits assumed): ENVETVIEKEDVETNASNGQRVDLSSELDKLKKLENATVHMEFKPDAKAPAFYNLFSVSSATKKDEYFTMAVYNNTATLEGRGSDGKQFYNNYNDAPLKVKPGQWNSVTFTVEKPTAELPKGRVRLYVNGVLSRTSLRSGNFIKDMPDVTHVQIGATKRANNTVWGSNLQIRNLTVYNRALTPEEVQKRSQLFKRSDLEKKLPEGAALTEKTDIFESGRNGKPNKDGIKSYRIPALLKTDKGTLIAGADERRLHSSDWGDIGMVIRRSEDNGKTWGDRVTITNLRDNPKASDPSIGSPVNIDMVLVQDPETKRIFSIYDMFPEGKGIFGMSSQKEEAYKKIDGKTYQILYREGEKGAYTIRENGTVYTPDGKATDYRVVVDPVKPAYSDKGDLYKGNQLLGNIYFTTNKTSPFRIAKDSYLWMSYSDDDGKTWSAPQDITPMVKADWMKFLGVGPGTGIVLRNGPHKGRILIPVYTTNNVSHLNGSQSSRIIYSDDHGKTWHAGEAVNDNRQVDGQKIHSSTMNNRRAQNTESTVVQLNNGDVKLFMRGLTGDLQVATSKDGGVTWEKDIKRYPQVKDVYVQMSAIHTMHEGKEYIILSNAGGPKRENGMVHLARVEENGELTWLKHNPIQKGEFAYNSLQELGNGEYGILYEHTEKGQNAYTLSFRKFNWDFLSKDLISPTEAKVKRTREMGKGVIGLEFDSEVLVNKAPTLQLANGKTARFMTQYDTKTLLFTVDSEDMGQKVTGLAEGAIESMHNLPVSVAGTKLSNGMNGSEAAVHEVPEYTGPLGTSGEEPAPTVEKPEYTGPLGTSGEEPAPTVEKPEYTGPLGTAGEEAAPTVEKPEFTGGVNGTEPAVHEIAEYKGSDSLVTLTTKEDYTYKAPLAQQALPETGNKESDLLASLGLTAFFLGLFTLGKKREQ

[22] = tested on: S. pneumoniae DSM20566; assay: Broth microdilution assay; format: cell-based; details: Streptococcus pneumoniae, DSM20566, 18 h, read-out: 90% minimal inhibitory concentration
[23] = tested on: S. pneumoniae D39; assay: Broth microdilution assay; format: cell-based; details: Streptococcus pneumoniae, D39, 18 h, read-out: 90% minimal inhibitory concentration
[24] = tested on: S. pneumoniae DSM14378; assay: Broth microdilution assay; format: cell-based; details: Streptococcus pneumoniae, DSM14378, 18 h, read-out: 90% minimal inhibitory concentration
[25] = tested on: S. pneumoniae CJ9400; assay: Broth microdilution assay; format: cell-based; details: Streptococcus pneumoniae, CJ9400, 18 h, read-out: 90% minimal inhibitory concentration
[26] = tested on: S. pneumoniae CF6937; assay: Broth microdilution assay; format: cell-based; details: Streptococcus pneumoniae, CF6937, 18 h, read-out: 90% minimal inhibitory concentration
[27] = tested on: S. pneumoniae BC7326; assay: Broth microdilution assay; format: cell-based; details: Streptococcus pneumoniae, BC7326, 18 h, read-out: 90% minimal inhibitory concentration
[28] = tested on: S. pneumoniae CF8919; assay: Broth microdilution assay; format: cell-based; details: Streptococcus pneumoniae, CF8919, 18 h, read-out: 90% minimal inhibitory concentration
[29] = tested on: S. pneumoniae PN8828; assay: Broth microdilution assay; format: cell-based; details: Streptococcus pneumoniae, PN8828, 18 h, read-out: 90% minimal inhibitory concentration
[30] = tested on: S. pneumoniae BC57; assay: Broth microdilution assay; format: cell-based; details: Streptococcus pneumoniae, BC57, 18 h, read-out: 90% minimal inhibitory concentration
[31] = tested on: S. pneumoniae; assay: Broth microdilution assay; format: cell-based; details: Streptococcus pneumoniae, read-out: MIC90 values
Procedure, shortened: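 Pneumococci were pre-grown in BHI with gentle shaking at 37°C for 4–5 h (mid-exponential), adjusted to McFarland 0.5 (1.5 × 10^8 cfu/mL) and diluted 50× in BHI. 50 µL bacteria plus 100 µL of two-fold compound dilutions (top 50 or 200 µM) in BHI were run in duplicate, overnight at 37°C, 5% CO₂. OD620 at 18 h minus 0 h was taken relative to no-compound growth control; MIC90 is 90% turbidity reduction.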

[32] = biological target: T1, pneumococcal NA (Streptococcus pneumoniae, UniProt P62575); format: biochemical, S. pneumoniae; details: precipitated total proteins of all strains
T1 sequence (P62575 54-1006): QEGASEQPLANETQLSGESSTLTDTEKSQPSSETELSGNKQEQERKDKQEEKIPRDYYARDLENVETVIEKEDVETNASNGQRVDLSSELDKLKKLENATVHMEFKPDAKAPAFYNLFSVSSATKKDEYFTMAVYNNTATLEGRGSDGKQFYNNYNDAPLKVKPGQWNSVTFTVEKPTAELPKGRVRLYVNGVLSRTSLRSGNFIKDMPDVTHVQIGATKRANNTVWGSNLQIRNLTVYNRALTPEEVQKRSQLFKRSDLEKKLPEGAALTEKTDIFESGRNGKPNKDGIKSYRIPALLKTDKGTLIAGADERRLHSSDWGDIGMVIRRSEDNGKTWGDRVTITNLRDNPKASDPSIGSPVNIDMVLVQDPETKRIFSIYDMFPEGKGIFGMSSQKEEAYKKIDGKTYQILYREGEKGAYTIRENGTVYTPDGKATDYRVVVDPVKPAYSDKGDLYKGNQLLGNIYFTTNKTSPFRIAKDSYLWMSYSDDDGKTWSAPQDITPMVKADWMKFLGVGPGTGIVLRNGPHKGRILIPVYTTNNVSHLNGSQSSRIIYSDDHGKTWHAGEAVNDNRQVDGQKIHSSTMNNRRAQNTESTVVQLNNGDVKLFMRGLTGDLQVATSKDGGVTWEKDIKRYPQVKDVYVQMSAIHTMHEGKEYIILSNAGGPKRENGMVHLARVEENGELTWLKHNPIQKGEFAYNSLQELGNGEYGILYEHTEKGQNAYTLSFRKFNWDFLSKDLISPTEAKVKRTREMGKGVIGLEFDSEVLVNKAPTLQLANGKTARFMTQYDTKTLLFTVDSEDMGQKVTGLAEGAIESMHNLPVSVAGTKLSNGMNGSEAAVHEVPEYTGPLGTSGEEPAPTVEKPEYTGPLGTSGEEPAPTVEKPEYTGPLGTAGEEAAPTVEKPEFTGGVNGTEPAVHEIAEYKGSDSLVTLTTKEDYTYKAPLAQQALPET

[33] = biological target: T1, pneumococcal NA; format: biochemical, S. pneumoniae
[34] = biological target: T1, pneumococcal NA; details: ref Gut et al., 2011; cited from earlier work

## CC(=O)N[C@H]1[C@H]([C@H](O)[C@H](O)CO)OC(C(=O)O)=C[C@@H]1O [DANA, 2,3-dehydro-2-deoxy-N-acetylneuraminic acid]
[1]
  Inhibitory concentration (HA assay): 45.3 ± 30.6 µM
[2]
  Inhibitory concentration (HA assay): > 100 µM
[2]; reference strain D39
  activity in HA assay (in words): no activity
[3]
  Inhibitory concentration (HA assay): 15.4 ± 10.8 µM
[4]
  90% minimal biofilm inhibitory concentration: > 50 µM
[5]
  90% minimal biofilm inhibitory concentration: > 50 µM
[6]
  90% minimal biofilm inhibitory concentration: > 50 µM
[7]
  90% minimal biofilm inhibitory concentration: > 50 µM
[8]
  90% minimal biofilm inhibitory concentration: > 50 µM
[9]
  90% minimal biofilm inhibitory concentration: > 50 µM
[10]
  90% minimal biofilm inhibitory concentration: > 50 µM
[11]
  90% minimal biofilm inhibitory concentration: > 50 µM
[12]
  90% minimal biofilm inhibitory concentration: > 50 µM
[13]
  Bactericidal concentration: > 50 µM
[14]
  Bactericidal concentration: > 50 µM
[15]
  Bactericidal concentration: > 50 µM
[16]
  Bactericidal concentration: > 50 µM
[17]
  Bactericidal concentration: > 50 µM
[18]
  Bactericidal concentration: > 50 µM
[19]
  concentration up to which no inhibitory or bactericidal activity was exhibited: > 50 µM
[20]
  effect on adhesion of pneumococci to A549 cells (in words): did not reduce pneumococcal adherence

## CC(=O)N[C@H]1[C@H]([C@H](O)[C@H](O)CO)O[C@@](Oc2ccc3c(C)cc(=O)oc3c2)(C(=O)O)C[C@@H]1O [4-MUNANA, 2′-(4-methylumbelliferyl)-α-D-N-acetylneuraminic acid sodium salt hydrate]
[21]
  Km: 23.6 µM

## CO[C@H]1/C=C/O[C@@]2(C)Oc3c(C)c(O)c4c(O)c(c(/C=N/N5CCN(C)CC5)c(O)c4c3C2=O)NC(=O)/C(C)=C\C=C\[C@H](C)[C@H](O)[C@@H](C)[C@@H](O)[C@@H](C)[C@H](OC(C)=O)[C@@H]1C [rifampicin]
[22]
  MIC: 0.041 ± 0.011 µM (≈ 0.0337 µg/mL)
[23]
  MIC: 0.021 ± 0.002 µM (≈ 0.0173 µg/mL)
[24]
  MIC: 0.031 ± 0.023 µM (≈ 0.0255 µg/mL)
[25]
  MIC: 0.032 ± 0.03 µM (≈ 0.0263 µg/mL)
[26]
  MIC: 0.034 ± 0.028 µM (≈ 0.028 µg/mL)
[27]
  MIC: 0.016 ± 0.005 µM (≈ 0.0132 µg/mL)
[28]
  MIC: 0.009 ± 0.001 µM (≈ 0.00741 µg/mL)
[29]
  MIC: 0.005 ± 0.001 µM (≈ 0.00411 µg/mL)
[30]
  MIC: 0.012 ± 0.002 µM (≈ 0.00988 µg/mL)
[31]
  MIC90: 0.01 to 0.04 µM (≈ 0.00823 to 0.0329 µg/mL)
[4]
  90% minimal biofilm inhibitory concentration: 0.049 ± 0.030 µM
[5]
  90% minimal biofilm inhibitory concentration: 0.013 ± 0.002 µM
[6]
  90% minimal biofilm inhibitory concentration: 0.014 ± 0.008 µM
[7]
  90% minimal biofilm inhibitory concentration: 0.003 ± 0.001 µM
[8]
  90% minimal biofilm inhibitory concentration: 0.020 ± 0.002 µM
[9]
  90% minimal biofilm inhibitory concentration: 0.016 ± 0.010 µM
[10]
  90% minimal biofilm inhibitory concentration: 0.006 ± 0.004 µM
[11]
  90% minimal biofilm inhibitory concentration: 0.011 ± 0.007 µM
[12]
  90% minimal biofilm inhibitory concentration: 0.012 ± 0.001 µM
[13]
  Bactericidal concentration: 1.97 ± 1.23 µM
[14]
  Bactericidal concentration: 0.22 ± 0.09 µM
[15]
  Bactericidal concentration: 0.14 ± 0.06 µM
[16]
  Bactericidal concentration: 0.23 ± 0.16 µM
[17]
  Bactericidal concentration: 0.05 ± 0.03 µM
[18]
  Bactericidal concentration: 0.08 ± 0.03 µM
[19]; within 18 h
  factor of reduction of viability of pneumococci: > 1000

## CC(=O)N[C@H]1[C@H]([C@H](O)[C@H](O)CO)OC(C(=O)O)=C[C@@H]1N=C(N)N [zanamivir]
[32]
  inhibition of NA activity, FL-based assay (in words): did not show an effect
[33]; data not shown
  inhibition of NA activity, CL-based assay (in words): inefficacy
[1]
  Inhibitory concentration (HA assay): >100 µM
[2]
  Inhibitory concentration (HA assay): >100 µM
[3]
  Inhibitory concentration (HA assay): >100 µM
[22]
  MIC: > 50 µM
[23]
  MIC: > 50 µM
[24]
  MIC: > 50 µM
[25]
  MIC: > 50 µM
[26]
  MIC: > 50 µM
[27]
  MIC: > 50 µM
[28]
  MIC: > 50 µM
[29]
  MIC: > 50 µM
[30]
  MIC: > 50 µM
[4]
  90% minimal biofilm inhibitory concentration: > 50 µM
[5]
  90% minimal biofilm inhibitory concentration: > 50 µM
[6]
  90% minimal biofilm inhibitory concentration: > 50 µM
[7]
  90% minimal biofilm inhibitory concentration: > 50 µM
[8]
  90% minimal biofilm inhibitory concentration: > 50 µM
[9]
  90% minimal biofilm inhibitory concentration: > 50 µM
[10]
  90% minimal biofilm inhibitory concentration: > 50 µM
[11]
  90% minimal biofilm inhibitory concentration: > 50 µM
[12]
  90% minimal biofilm inhibitory concentration: > 50 µM
[13]
  Bactericidal concentration: > 50 µM
[14]
  Bactericidal concentration: > 50 µM
[15]
  Bactericidal concentration: > 50 µM
[16]
  Bactericidal concentration: > 50 µM
[17]
  Bactericidal concentration: > 50 µM
[18]
  Bactericidal concentration: > 50 µM
[34]
  inhibitory potency to pneumococcal NA (in words): weak

## O=C(CCc1ccccc1)C[C@@H]1C[C@@H](c2ccccc2)c2c(cc(/C=C/c3ccccc3)oc2=O)O1 [katsumadain A]
[33]; read-out: IC50, CL-based assay, range among the strains
  IC50: 0.31 to 1.61 µM
[1]
  Inhibitory concentration (HA assay): 3.2 ± 0.0 µM
[2]
  Inhibitory concentration (HA assay): 1.0 ± 0.0 µM
[3]
  Inhibitory concentration (HA assay): 0.7 ± 0.4 µM
[22]
  MIC: > 50 µM
[23]
  MIC: > 50 µM
[24]
  MIC: > 50 µM
[25]
  MIC: > 50 µM
[26]
  MIC: > 50 µM
[27]
  MIC: > 50 µM
[28]
  MIC: > 50 µM
[29]
  MIC: > 50 µM
[30]
  MIC: > 50 µM
[4]
  90% minimal biofilm inhibitory concentration: > 50 µM
[5]
  90% minimal biofilm inhibitory concentration: > 50 µM
[6]
  90% minimal biofilm inhibitory concentration: > 50 µM
[7]
  90% minimal biofilm inhibitory concentration: > 50 µM
[8]
  90% minimal biofilm inhibitory concentration: > 50 µM
[9]
  90% minimal biofilm inhibitory concentration: > 50 µM
[10]
  90% minimal biofilm inhibitory concentration: > 50 µM
[11]
  90% minimal biofilm inhibitory concentration: > 50 µM
[12]
  90% minimal biofilm inhibitory concentration: > 50 µM
[13]
  Bactericidal concentration: > 50 µM
[14]
  Bactericidal concentration: > 50 µM
[15]
  Bactericidal concentration: > 50 µM
[16]
  Bactericidal concentration: > 50 µM
[17]
  Bactericidal concentration: > 50 µM
[18]
  Bactericidal concentration: > 50 µM
[19]
  concentration up to which no inhibitory or bactericidal activity was exhibited: > 50 µM
[20]
  effect on adhesion of pneumococci to A549 cells (in words): did not reduce pneumococcal adherence
